Reference: ChEMBL document CHEMBL2346643, “Semisynthetic studies identify mitochondria poisons from botanical dietary supplements--geranyloxycoumarins from Aegle marmelos” (Bioorg Med Chem, 2013)
Calls of active or inactive are those of the source. The calls are words filed in the database; no cut-off is given here.

Columns and labels:
T47D [1] = assay: Antiproliferative activity against human T47D cells at 1 to 10 uM after 48 hrs by SRB assay; assay type: functional, cell-based
How it was run: (§1)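 T47D or MDA-MB-231 breast tumor cells were exposed to 1, 3, 10 and 30 μM for 48 h or 144 h (6 d). For the 6 d exposure, medium was replaced after 3 days with fresh medium containing compound. Stocks were 4 mM in 2-propanol, with final solvent below 0.75%. Viability was measured by sulforhodamine B and expressed as % inhibition of the untreated control: [1−(OD treated/OD control)]×100.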

MDA-MB-231 [2] = assay: Antiproliferative activity against human MDA-MB-231 cells at 1 to 10 uM after 48 hrs by SRB assay; assay type: functional, cell-based; how it was run: as §1
T47D [3] = assay: Inhibition of mitochondrial ETC complex 1 in human T47D cells assessed as inhibition of oxygen consumption at 30 uM after 5 to 10 mins by Clarke-type electrode analysis; assay type: cell-based
How it was run: (§2)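 For acute exposure, intact T47D cells received compound at 3, 10 or 30 μM for 5–10 min. Oxygen consumption was then measured with a Clarke-type electrode, with rotenone at 1–100 nM as control. Results are % inhibition of the untreated rate, averaged over two independent experiments with deviation from the average.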

[4] = molecular target: Mitochondrial complex I (NADH dehydrogenase); assay: Inhibition of mitochondrial ETC complex 1 in human T47D cells assessed as inhibition of 1,10-phenanthroline-induced HIF1 activation incubated for 30 mins prior to 1,10-phenanthroline-challenge measured after 16 hrs by luciferase reporter assay; assay type: cell-based
How it was run: (§3)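 pHRE-luc reporter transfected T47D cells were exposed for 16 h to hypoxia (1% O2) or to chemical hypoxia (10 μM 1,10-phenanthroline) in the presence of compound. The highest concentration tested was 30 μM. Luciferase signal was expressed as % inhibition of the induced control. IC50 and 95% CI came from one representative concentration-response experiment run in triplicate. Cycloheximide at 10 μM served as control.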

[5] = molecular target: Mitochondrial complex I (NADH dehydrogenase); assay: Inhibition of mitochondrial ETC complex 1 in human T47D cells assessed as inhibition of 1% O2-induced HIF1 activation incubated for 30 mins prior to 1% O2-challenge measured after 16 hrs by luciferase reporter assay; assay type: cell-based; how it was run: as §3
T47D [6] = assay: Inhibition of mitochondrial ETC complex 1 in human T47D cells assessed as inhibition of oxygen consumption after 5 to 10 mins by Clarke-type electrode analysis; assay type: cell-based; how it was run: as §2
T47D [7] = assay: Inhibition of mitochondrial ETC complex 4 in human digitonin-permeabalized T47D cells assessed as inhibition of ascorbate/TMPD-initiated respiration at 10 uM after 2 hrs by Clarke-type electrode analysis in presence of antimycin A; assay type: cell-based
How it was run: (§4)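 T47D cells were pretreated for 2 h with 10 μM compound (rotenone control 0.01 μM), then detached, washed and permeabilized with digitonin. Substrates and inhibitors were added in sequence while O2 uptake was followed by Clarke electrode. Respiration was started with malate/pyruvate (complex I) or succinate (complex II). Antimycin A then blocked complex III, and TMPD/ascorbate re-initiated respiration via complex IV. Rates were normalized to the untreated control.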

T47D [8] = assay: Inhibition of mitochondrial ETC complex 2 in human digitonin-permeabalized T47D cells assessed as inhibition of succinate-initiated respiration at 10 uM after 2 hrs by Clarke-type electrode analysis; assay type: cell-based; how it was run: as §4
T47D [9] = assay: Inhibition of mitochondrial ETC complex 1 in human digitonin-permeabalized T47D cells assessed as inhibition of malate/pyruvate-initiated respiration at 10 uM after 2 hrs by Clarke-type electrode analysis; assay type: cell-based; how it was run: as §4
T47D [10] = assay: Inhibition of mitochondrial ETC complex 1 in human T47D cells assessed as inhibition of oxygen consumption at 10 uM after 2 hrs by Clarke-type electrode analysis; assay type: cell-based
How it was run: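 T47D cells were pretreated with 10 μM compound, or 0.01 μM rotenone, for 2 h. Cells were then detached and washed, and the oxygen consumption rate was measured with a Clarke-type electrode. Results are % inhibition relative to untreated controls.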

T47D [11] = assay: Inhibition of mitochondrial ETC complex 1 in human T47D cells assessed as inhibition of oxygen consumption at 10 uM after 10 mins by Clarke-type electrode analysis; assay type: cell-based; how it was run: as §2
T47D [12] = assay: Inhibition of mitochondrial ETC complex 1 in human digitonin-permeabalized T47D cells assessed as inhibition of malate/pyruvate-initiated respiration at 30 uM after 2 hrs by Clarke-type electrode analysis in presence of succinate; assay type: cell-based
T47D [13] = assay: Inhibition of mitochondrial ETC complex 1 in human digitonin-permeabalized T47D cells assessed as inhibition of malate/pyruvate-initiated respiration at 30 uM after 2 hrs by Clarke-type electrode analysis; assay type: cell-based
T47D [14] = assay: Inhibition of mitochondrial ETC complex 4 in human digitonin-permeabalized T47D cells assessed as inhibition of ascorbate/TMPD-initiated respiration at 30 uM after 2 hrs by Clarke-type electrode analysis in presence of antimycin A; assay type: cell-based
T47D [15] = assay: Inhibition of mitochondrial ETC complex 2 in human digitonin-permeabalized T47D cells assessed as inhibition of succinate-initiated respiration at 30 uM after 2 hrs by Clarke-type electrode analysis; assay type: cell-based
T47D [16] = assay: Inhibition of mitochondrial ETC complex 4 in human digitonin-permeabalized T47D cells assessed as inhibition of ascorbate/TMPD-initiated respiration at 0.01 uM after 2 hrs by Clarke-type electrode analysis in presence of antimycin A; assay type: cell-based
How it was run: (§5)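 After 2 h pretreatment (rotenone 0.01 μM; test agents 10 μM), cells were detached and permeabilised with digitonin. Additions made in sequence: malate/pyruvate (complex I) or succinate (complex II), antimycin A to block complex III, then TMPD/ascorbate (complex IV) to restart respiration. Clark-electrode O2 consumption slopes were normalised to untreated control.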

T47D [17] = assay: Inhibition of mitochondrial ETC complex 2 in human digitonin-permeabalized T47D cells assessed as inhibition of succinate-initiated respiration at 0.01 uM after 2 hrs by Clarke-type electrode analysis; assay type: cell-based; how it was run: as §5
T47D [18] = assay: Inhibition of mitochondrial ETC complex 1 in human digitonin-permeabalized T47D cells assessed as inhibition of malate/pyruvate-initiated respiration at 0.01 uM after 2 hrs by Clarke-type electrode analysis; assay type: cell-based; how it was run: as §5
T47D [19] = assay: Inhibition of mitochondrial ETC complex 1 in human T47D cells assessed as inhibition of oxygen consumption at 0.01 uM after 2 hrs by Clarke-type electrode analysis; assay type: cell-based
How it was run: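 T47D cells treated 2 h in culture dishes with compound (10 μM; rotenone 0.01 μM), then detached and washed. O2 consumption measured with a Clark-type electrode. Value is % inhibition versus untreated control.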

T47D [20] = assay: Inhibition of mitochondrial ETC complex 1 in human T47D cells assessed as inhibition of oxygen consumption at 0.01 uM after 10 mins by Clarke-type electrode analysis; assay type: cell-based
How it was run: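 Intact T47D cells; O2 consumption read on a Clark-type electrode after acute (5–10 min) compound exposure. Value is % inhibition of O2 consumption rate versus untreated control. Rotenone reference tested at 1, 10 and 100 nM. Mean of two independent experiments.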

T47D [21] = assay: Antiproliferative activity against human T47D cells at 10 uM after 48 hrs by SRB assay; assay type: functional, cell-based
How it was run: (§6)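 Cells exposed 48 h to compounds at 1, 3, 10 and 30 μM (pure compounds from 4 mM 2-propanol stocks, final solvent <0.75%). Viability read by sulforhodamine B staining. Value is % inhibition versus untreated control, [1-(OD treated/OD control)]×100. Cycloheximide 10 μM and rotenone 1 and 10 nM served as controls.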

MDA-MB-231 [22] = assay: Antiproliferative activity against human MDA-MB-231 cells at 10 uM after 48 hrs by SRB assay; assay type: functional, cell-based; how it was run: as §6
MDA-MB-231 [23] = assay: Antiproliferative activity against human MDA-MB-231 cells at 1 to 30 uM after 144 hrs by SRB assay; assay type: functional, cell-based; how it was run: as §1
T47D [24] = assay: Antiproliferative activity against human T47D cells at 1 to 30 uM after 144 hrs by SRB assay; assay type: functional, cell-based; how it was run: as §1
MDA-MB-231 [25] = assay: Antiproliferative activity against human MDA-MB-231 cells at 30 uM after 48 hrs by SRB assay; assay type: functional, cell-based; how it was run: as §1
T47D [26] = assay: Antiproliferative activity against human T47D cells at 30 uM after 48 hrs by SRB assay; assay type: functional, cell-based; how it was run: as §1

Row | Structure (SMILES) | Activity (T47D [1]) | Activity (MDA-MB-231 [2]) | inhibition (T47D [3]) | IC50 [4] [µM] | IC50 [5] [µM] | inhibition (T47D [6]) | also measured
1 | COC(C)(C)[C@H](O)CC/C(C)=C/COc1ccc2ccc(=O)oc2c1 | Active | Active | 30% | > 30 | 19.3 | Dose-dependent effect | 
2 | C=C(C)[C@H](O)CC/C(C)=C/COc1ccc2ccc(=O)oc2c1 | Active | Active | 30% | 21.8 | 10.4 | Dose-dependent effect | inhibition (T47D [7]): inactive; inhibition (T47D [8]): 16%; inhibition (T47D [9]): 16%; inhibition (T47D [10]): 31%; inhibition (T47D [11]): 27%
3 | C/C(=C\COc1ccc2ccc(=O)oc2c1)CC[C@@H](O)C(C)(C)Cl | Active | Active | 30% | 11.1 | 16.7 | Dose-dependent effect | inhibition (T47D [12]): inactive; inhibition (T47D [13]): Active; inhibition (T47D [14]): inactive; inhibition (T47D [15]): inactive
4 | COc1cc2ccc(=O)oc2cc1OC/C=C(\C)CCC=C(C)C | Active | Active | 30% | 24.2 | 17.5 | Dose-dependent effect | 
5 | C=C(C)[C@H]1Cc2c(ccc3c2O[C@@H]2COc4cc(OC)c(OC)cc4[C@@H]2C3=O)O1 |  |  |  |  |  |  | inhibition (T47D [16]): inactive; inhibition (T47D [17]): 18%; inhibition (T47D [18]): 75%; inhibition (T47D [19]): 68%; inhibition (T47D [20]): 21%
6 | C[C@@H]1C[C@@H]([C@H](O)CC2CC(=O)NC(=O)C2)C(=O)[C@@H](C)C1 |  |  |  |  |  |  | Activity (T47D [21]): Active; Activity (MDA-MB-231 [22]): Active
7 | COc1cc(C[C@H]2CO[C@H](c3ccc(O)c(OC)c3)[C@H]2COC(=O)CC(C)C)ccc1O [(+)-9'-ISOVALEROXYLARICIRESINOL] |  |  | inactive | 4.9 | 9.1 |  | 
8 | CC(C)=CCC/C(C)=C/COc1ccc2ccc(=O)oc2c1 [AURAPTENE] | Active | Active | 30% | 18.8 | 10.2 | Dose-dependent effect | inhibition (T47D [12]): inactive; inhibition (T47D [13]): Active; inhibition (T47D [14]): inactive; inhibition (T47D [15]): inactive
9 | CC(C)=CCOc1ccc(CCNC(=O)/C=C/c2ccccc2)cc1 [DEHYDROMARMELINE] |  |  | 70% | > 30 | 15.1 |  | inhibition (T47D [12]): inactive; inhibition (T47D [13]): Active; inhibition (T47D [14]): inactive; inhibition (T47D [15]): inactive
10 | CCCCC/C=C\C/C=C\CCCCCCCC(=O)O[C@H](CC/C(C)=C/COc1ccc2ccc(=O)oc2c1)C(C)(C)O [R-(+)-MARMIN-6'-LINOLEATE] | Active | Active | 25% | 2.35 | 0.92 |  | Activity (MDA-MB-231 [23]): Active; Activity (T47D [24]): Active; inhibition (T47D [7]): inactive; inhibition (T47D [8]): 41%; inhibition (T47D [9]): 68%; inhibition (T47D [10]): 62%; inhibition (T47D [11]): 6%
11 | CCCCCCCC(=O)O[C@H](CC/C(C)=C/COc1ccc2ccc(=O)oc2c1)C(C)(C)O [R-(+)-MARMIN-6'-OCTANOATE] | Active | Active | 30% | 3.71 | 3.08 | Dose-dependent effect | Activity (MDA-MB-231 [23]): Active; Activity (T47D [24]): Active; Activity (MDA-MB-231 [25]): Active; Activity (T47D [26]): Active; inhibition (T47D [7]): inactive; inhibition (T47D [10]): 39%; inhibition (T47D [11]): 28%
12 | CCCCCCCCCCCCCCCC(=O)O[C@H](CC/C(C)=C/COc1ccc2ccc(=O)oc2c1)C(C)(C)O [R-(+)-MARMIN-6'-PALMITATE] | Active | Active | 20% | > 30 | > 30 |  | 
13 | CCCCCCCCCCC(=O)O[C@H](CC/C(C)=C/COc1ccc2ccc(=O)oc2c1)C(C)(C)O [R-(+)-MARMIN-6'-UNDECANOATE] | Active | Active | 30% | 3.67 | 0.87 | Dose-dependent effect | Activity (MDA-MB-231 [23]): Active; Activity (T47D [24]): Active; Activity (MDA-MB-231 [25]): Active; Activity (T47D [26]): Active
14 | C/C(=C\COc1ccc2ccc(=O)oc2c1)CC[C@@H](O)C(C)(C)O [R-(+)-MARMIN] | Active | Active | 20% | > 30 | > 30 |  | 
